Measured values published in ChEMBL document CHEMBL5030509, “A Crowding Barrier to Protein Inhibition in Colloidal Aggregates” (J Med Chem, 2021).
Active and inactive are the calls of the source. No cut-off for these calls is given here.

Columns and labels:
Bacteria [1] = assay: Inhibition of bacterial AmpC beta-lactamase at 10 uM of 10 nM of enzyme preincubated for 5 min followed by CENTA chromogenic substrate addition by spectrophotometric assay relative to control; set-up: scale not given: the % may be the effect or the level left
Outline: (§1)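 AmpC β-lactamase mixed with colloidal aggregator in 50 mM KPi pH 7 at room temperature, mixed by pipetting, incubated 30 s–15 min. Then 70 μM CENTA added and absorbance followed at 405 nm for 150 s. % activity is the initial rate relative to an aggregator-free control. T90 is the incubation time to reach 10% activity.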

Bacteria [2] = assay: Inhibition of bacterial AmpC beta-lactamase assessed as time reach to 90% inhibition in presence of preloaded MDH
Outline: (§2)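 AmpC activity with 70 μM CENTA, read at 405 nm for 150 s, in 50 mM KPi pH 7 at room temperature. For preloading, the aggregator was incubated 5 min with MDH before AmpC was added and incubated for varying times. % activity is relative to an aggregator-free rate control. T90 is the time to 10% activity.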

Bacteria [3] = assay: Inhibition of bacterial AmpC beta-lactamase at 10 uM using 2 nM of enzyme preincubated for 5 mins followed by CENTA chromogenic substrate addition by spectrophotometric assay relative to control; outline: as §1
Bacteria [4] = assay: Inhibition of bacterial AmpC beta-lactamase at 5 uM preincubated for 5 min followed by CENTA chromogenic substrate addition by spectrophotometric method relative to control; outline: as §1
[5] = target: T1, Malate dehydrogenase, mitochondrial (Homo sapiens) (UniProt P40926); assay: Inhibition of preloaded MDH (unknown origin) preincubated for 30 sec in absence of preloaded AmpC
T1 sequence (whole entry): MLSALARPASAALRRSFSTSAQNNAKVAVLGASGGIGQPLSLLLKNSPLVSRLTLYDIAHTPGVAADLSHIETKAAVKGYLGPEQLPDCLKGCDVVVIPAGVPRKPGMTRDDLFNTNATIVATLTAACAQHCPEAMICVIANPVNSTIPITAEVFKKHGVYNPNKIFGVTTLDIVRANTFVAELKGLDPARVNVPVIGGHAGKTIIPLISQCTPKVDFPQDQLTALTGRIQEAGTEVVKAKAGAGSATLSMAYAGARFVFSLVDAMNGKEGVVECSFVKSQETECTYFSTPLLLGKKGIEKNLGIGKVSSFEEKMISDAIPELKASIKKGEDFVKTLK
Outline: (§3)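 Porcine heart MDH assay: 200 μM nicotinamide adenine dinucleotide plus 200 μM oxaloacetate, read at 340 nm for 150 s, in 50 mM KPi pH 7 at room temperature. For preloading, the aggregator was first incubated 5 min with AmpC, then MDH was added and incubated for varying times. % activity is relative to an aggregator-free control.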

Bacteria [6] = assay: Inhibition of bacterial AmpC beta-lactamase preincubated for 30 sec in absence of preloaded MDH relative to control; conditions: concentration not given here; outline: as §2
Bacteria [7] = assay: Inhibition of bacterial AmpC beta-lactamase preincubated for 30 sec in presence of preloaded MDH relative to control; conditions: concentration not given here; outline: as §2
[8] = target: T1, Malate dehydrogenase, mitochondrial (Homo sapiens); assay: Inhibition of preloaded MDH (unknown origin) preincubated for 30 sec in presence of preloaded AmpC; outline: as §3
Bacteria [9] = assay: Inhibition of bacterial AmpC beta-lactamase at 10 uM using 2 nM of enzyme preincubated for 30 sec followed by CENTA chromogenic substrate addition by spectrophotometric assay relative to control; outline: as §1
Bacteria [10] = assay: Inhibition of bacterial AmpC beta-lactamase at 5 uM preincubated for 2 mins followed by CENTA chromogenic substrate addition by spectrophotometric method relative to control; outline: as §1
Bacteria [11] = assay: Inhibition of bacterial AmpC beta-lactamase assessed as time reach to 90% inhibition in absence of preloaded MDH; outline: as §2
Escherichia coli = assay: Inhibition of Escherichia coli beta galactosidase using ortho-nitrophenyl-beta-galactoside as substrate
Outline: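 E. coli β-galactosidase (overproducer) mixed with colloidal aggregator in 50 mM KPi pH 7, incubated 30 s–15 min at room temperature; reaction started with 300 μM ortho-nitrophenyl-β-galactoside and followed at 320 nm for 150 s. Initial rate divided by that of an aggregator-free control gives % activity.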

Bacteria [12] = assay: Inhibition of bacterial AmpC beta-lactamase at 5 uM preincubated for 1 min followed by CENTA chromogenic substrate addition by spectrophotometric method relative to control; outline: as §1
[13] = target: T1, Malate dehydrogenase, mitochondrial (Homo sapiens); assay: Inhibition of malate dehydrogenase (unknown origin) assessed as time to reach 90% inhibition pretreated with 50 mM KPi for 15 mins followed by nicotinamide adenine dinucleotide addition measured every 150 sec by spectrophotometric method; conditions: dose 5.0 mM, in the assay text read “5 mM KPi” for “50 mM KPi”
Outline: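 Porcine heart MDH mixed with colloidal aggregator in 50 mM KPi pH 7 at room temperature, incubated 30 s–15 min. Reaction started with 200 μM NADH and 200 μM oxaloacetic acid, followed at 340 nm for 150 s. Initial rate relative to an aggregator-free control gives % activity. T90 is the incubation time to 10% activity.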

Bacteria [14] = assay: Inhibition of bacterial AmpC beta-lactamase at 10 uM using 10 nM of enzyme preincubated for 30 sec followed by CENTA chromogenic substrate addition by spectrophotometric assay relative to control; outline: as §1

- Activity (Bacteria [1]): 20%
- TIME (Bacteria [2]): 0.0833 h
- inhibition (Bacteria [3]): 100%
- inhibition (Bacteria [4]): 100%
- inhibition [5]: Active
- inhibition (Bacteria [6]): 80%
- inhibition (Bacteria [7]): 45%
- inhibition [8]: Active
- inhibition (Bacteria [9]): 67%
- inhibition (Bacteria [10]): 80%
- TIME (Bacteria [11]): 0.0167 h
- inhibition (Escherichia coli): Active
- inhibition (Bacteria [12]): 40%
- TIME [13]: > 0.25 h
- inhibition (Bacteria [14]): 40%
Compound: CNC(=O)c1cc(Oc2ccc(NC(=O)Nc3ccc(Cl)c(C(F)(F)F)c3)cc2)ccn1
